From ChEMBL document CHEMBL4732273, “In Silico Targeting of the Long Noncoding RNA MALAT1” (ACS Med Chem Lett, 2021)
Calls of active or inactive are those of the source. The rule behind the calls is not given here.

Tests used:
[1] = Binding affinity to biotinylated-MALAT1 RNA (unknown origin) at 200 uM measured after 140 secs by Surface plasmon resonance analysis; conditions: time 140.0 sec
Outline: (§1)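 The RNA was 3′-biotinylated by ligating pCp-biotin with T4 RNA ligase 1 after dephosphorylation, then immobilized on the SPR chip at 300 RU. Compounds were injected as 50 μL at 200 μM at a 20 μL/min flow rate, followed by 60 s of dissociation. Biotinylated tRNA was immobilized and run the same way as the negative-control surface.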

tRNA = experiment: Binding affinity to biotinylated-tRNA (unknown origin) at 200 uM measured after 120 secs by Surface plasmon resonance analysis; type: nucleic-acid assay; conditions: time 120.0 sec; outline: as §1
[2] = Binding affinity to biotinylated-MALAT1 RNA (unknown origin) by Surface plasmon resonance analysis
Outline: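 Surface plasmon resonance on MALAT1 RNA that was 3′-biotinylated by pCp-biotin ligation with T4 RNA ligase 1 and immobilized at 300 RU. Compound was flowed at 20 μL/min with 60 s of dissociation. A biotinylated tRNA surface served as the negative control. The dissociation constant was derived from the SPR sensorgram analysis.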

SMILES | Activity [1] | Activity (tRNA) | Kd [2] [µM]
Cc1ccc(NC(=O)NCC2CCCN(C3CCN(C)CC3)C2)cc1 (stereo unspecified) | Active | Active | 
NCC1Cc2cccc(-c3cc4c(cc3C(N)=O)OCO4)c2O1 (stereo unspecified) | Active | Active | 
c1ccc2sc(C3CCCN(Cc4cc5n(n4)CCCNC5)C3)nc2c1 (stereo unspecified) | Active | inactive | 
CCN1CCCC1CNC(=O)CCC1CCN(Cc2cc3ccccc3s2)CC1 (stereo unspecified) | Active | Active | 
NS(=O)(=O)c1ccc(CNC2CCC3(CCNCC3)CC2)cc1 | Active | inactive | 400

Results, then the compound that gave them:

Activity [1] | Activity (tRNA) | Kd [2] [µM] | SMILES
Active | Active |  | COc1ncccc1CN1CCN(c2ccc(C(N)=O)cc2)CC1
Active | inactive |  | CN1CCC(O)(Cn2cnc3ccc(F)cc3c2=O)CC1
Active |  |  | O=C(c1cc(=O)[nH]c2cc(F)ccc12)N1CCCC(N2CCCC2)C1 (stereo unspecified)
